# Active and inactive are the calls of the source. The calls are words filed in the database; no cut-off is given here.
# Columns and labels:
# [1] = tested on: Staphylococcus aureus; experiment: Antibacterial activity against methicillin-resistant Staphylococcus aureus USA300 NRS384 clinical isolate preincubated followed by bacterial subculturing for 2 weeks; assay type: functional
# [2] = Efflux ratio of apparent permeability across basolateral to apical over apical to basolateral side in human Caco2 cells at 10 uM after 2 hrs by LC-MS/MS method; assay type: ADME, cell-based; settings: Caco-2
# [3] = tested on: Staphylococcus aureus; experiment: Bactericidal activity against methicillin-resistant Staphylococcus aureus USA400 NRS123 clinical isolate assessed as disruption of bacterial membrane by measuring leakage of 260 nM absorbing material at 5 times MIC after 30 mins by spectrophotometric method; assay type: functional
# [4] = tested on: Staphylococcus aureus; experiment: Bactericidal activity against methicillin-resistant Staphylococcus aureus USA400 infected in mouse J774 cells assessed as reduction in colony forming units at 16 ug/ml after 8 hrs by time kill assay relative to control; design: scale not given: the % may be the effect or the level left
# [5] = tested on: Staphylococcus aureus; experiment: Bactericidal activity against methicillin-resistant Staphylococcus aureus USA300 NRS384 clinical isolate after 18 hrs by broth microdilution method; assay type: functional; settings: USA300 NRS384, 18 h
# Outline: (§1)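 From MIC wells without visible growth, 5 uL spotted onto Tryptic soy agar, incubated 37 °C for at least 18 h; MBC taken as lowest concentration giving 99.9% growth inhibition.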
# [6] = Mean residence time in naive Sprague-Dawley rat at 50 mg/kg ,po administered via gavage by LC-MS/MS method; assay type: ADME, organism-based; settings: in vivo
# Outline: (§2)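 Male naïve rats, three animals; single oral gavage dose in 5% ethanol, 45% PEG 400, 50% water. Blood drawn into EDTA-K2 tubes over 24 h post dose; plasma protein-precipitated with acetonitrile, parent quantified by LC/MS/MS.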
# [7] = tested on: Staphylococcus aureus; experiment: Bactericidal activity against Staphylococcus aureus RN4220 NRS107 clinical isolate after 18 hrs by broth microdilution method; assay type: functional; settings: RN4220 NRS107, 18 h; outline: as §1
# [8] = Apparent permeability across apical to basolateral side in human Caco2 cells at 10 uM after 2 hrs by LC-MS/MS method; assay type: ADME, cell-based; settings: Caco-2
# [9] = tested on: Staphylococcus aureus; experiment: Bactericidal activity against methicillin-resistant Staphylococcus aureus USA100 NRS382 clinical isolate after 18 hrs by broth microdilution method; assay type: functional; settings: USA100 NRS382, 18 h; outline: as §1
# [10] = tested on: Staphylococcus aureus; experiment: Antibacterial activity against methicillin-resistant Staphylococcus aureus USA100 NRS382 clinical isolate after 20 hrs by broth microdilution method; assay type: functional; settings: USA100 NRS382, 20 h
# Outline: (§3)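 CLSI broth microdilution in cation-adjusted Mueller Hinton broth; compounds serially diluted, triplicate samples; 37 °C, 20 h. MIC read visually as lowest concentration with no visible growth; mean of triplicate determinations reported.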
# [11] = tested on: J774; experiment: Cytotoxicity against mouse J774 cells up to 16 ug/ml after 24 hrs by MTS assay; assay type: cell-based; settings: j774, 24 h
# Outline: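 Murine macrophages cultured in DMEM plus 10% FBS, 37 °C, 5% CO2; compounds at 8, 16, 32, 64 µg/mL in triplicate for 24 h against DMSO-matched controls. MTS reagent 4 h, read at OD490. Viability as % of DMSO control (triplicate mean ± SD); one-way ANOVA, Dunnett's post hoc, P < 0.05.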
# [12] = tested on: Staphylococcus aureus; experiment: Bactericidal activity against vancomycin-resistant Staphylococcus aureus VRSA10 after 18 hrs by broth microdilution method; assay type: functional; settings: VRSA10, 18 h; outline: as §1
# [13] = tested on: Staphylococcus aureus; experiment: Bactericidal activity against methicillin-resistant Staphylococcus aureus USA400 assessed as time required to reduce log10CFU of bacterial load at 4 times MIC by time kill assay; assay type: functional
# [14] = Half life in human liver microsomes in absence of NADPH by LC-MS/MS method; assay type: ADME, microsome
# [15] = tested on: Staphylococcus aureus; experiment: Antibacterial activity against methicillin-resistant Staphylococcus aureus USA400 NRS123 clinical isolate after 20 hrs by broth microdilution method; assay type: functional; settings: USA400 NRS123, 20 h; outline: as §3
# [16] = tested on: Staphylococcus aureus; experiment: Antibacterial activity against methicillin-resistant Staphylococcus aureus USA100 NRS382 clinical isolate preincubated followed by bacterial subculturing for 2 weeks; assay type: functional
# [17] = tested on: Staphylococcus aureus; experiment: Bactericidal activity against methicillin-resistant Staphylococcus aureus USA200 NRS383 clinical isolate after 18 hrs by broth microdilution method; assay type: functional; settings: USA200 NRS383, 18 h; outline: as §1
# [18] = tested on: Staphylococcus aureus; experiment: Bactericidal activity against methicillin-resistant Staphylococcus aureus USA400 infected in mouse J774 cells assessed as reduction in colony forming units at 16 ug/ml after 4 hrs by time kill assay relative to control; assay type: functional; design: scale not given: the % may be the effect or the level left
# Outline: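 J774 murine macrophages in DMEM/10% FBS infected with MRSA USA400 at MOI ~100:1 for 1 h, extracellular bacteria killed with gentamicin 50 µg/mL; treated at 16 µg/mL in triplicate; after 4, 8 or 24 h cells washed, lysed with 0.1% Triton X-100, plated for CFU; percent reduction versus untreated, t-test.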
# [19] = tested on: Staphylococcus aureus; experiment: Antibacterial activity against methicillin-resistant Staphylococcus aureus USA200 NRS383 clinical isolate after 20 hrs by broth microdilution method; assay type: functional; settings: USA200 NRS383, 20 h; outline: as §3
# [20] = Intrinsic clearance in human liver microsomes in absence of NADPH by LC-MS/MS method; assay type: ADME, microsome; settings: read-out: CLH
# [21] = tested on: Staphylococcus aureus; experiment: Bactericidal activity against vancomycin-resistant Staphylococcus aureus VRSA4 after 18 hrs by broth microdilution method; assay type: functional; settings: VRSA4, 18 h; outline: as §1
# [22] = Half life in human liver microsomes in presence of NADPH by LC-MS/MS method; assay type: ADME, microsome
# [23] = tested on: HaCaT; experiment: Cytotoxicity against human HaCaT cells up to 64 ug/ml after 2 hrs by MTS assay; assay type: cell-based
# Outline: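 Keratinocytes grown in DMEM with 10% FBS at 37 °C, 5% CO2; exposed in triplicate to 8, 16, 32 and 64 µg/mL for 2 h. DMSO-matched controls. MTS added for 4 h, absorbance at 490 nm. Viability expressed as % of DMSO-treated cells (mean of triplicate ± SD); one-way ANOVA with Dunnett's test, P < 0.05.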
# [24] = Terminal elimination rate constant in naive Sprague-Dawley rat at 50 mg/kg ,po administered via gavage by LC-MS/MS method; assay type: ADME, organism-based; settings: in vivo, read-out: LZ (converted); outline: as §2
# [25] = tested on: Staphylococcus aureus; experiment: Antibacterial activity against methicillin-resistant Staphylococcus aureus USA200 NRS383 clinical isolate preincubated followed by bacterial subculturing for 2 weeks; assay type: functional
# [26] = tested on: Staphylococcus aureus; experiment: Antibacterial activity against Staphylococcus aureus RN4220 NRS107 clinical isolate after 20 hrs by broth microdilution method; assay type: functional; settings: RN4220 NRS107, 20 h; outline: as §3
# [27] = tested on: Staphylococcus aureus; experiment: Bactericidal activity against methicillin-resistant Staphylococcus aureus USA400 NRS123 clinical isolate after 18 hrs by broth microdilution method; assay type: functional; settings: USA400 NRS123, 18 h; outline: as §1
# [28] = Tmax in naive Sprague-Dawley rat at 50 mg/kg ,po administered via gavage by LC-MS/MS method; assay type: ADME, organism-based; settings: in vivo; outline: as §2
# [29] = Cmax in naive Sprague-Dawley rat at 50 mg/kg ,po administered via gavage by LC-MS/MS method; assay type: ADME, organism-based; design: dose 50 mg/kg, route oral; settings: in vivo; outline: as §2
# [30] = AUClast in naive Sprague-Dawley rat at 50 mg/kg ,po administered via gavage by LC-MS/MS method; assay type: ADME, organism-based; design: dose 50 mg/kg, time 0 - last, route oral; settings: in vivo; outline: as §2
# [31] = Apparent permeability across basolateral to apical side in human Caco2 cells at 10 uM after 2 hrs by LC-MS/MS method; assay type: ADME, cell-based; settings: Caco-2
structure (smiles),measurement,setting,value
C/C(=N\NC(=N)N)c1ccc(NC(=O)Nc2ccc(OC3CCCCCC3)cc2)cc1,Activity,[1],Active
same,"efflux ratio at 2 h, 10 µM",[2],> 1000
same,Activity,[3],inactive
same,Activity,[4],35.7%
same,MBC,[5],4 µg/mL
same,MRT,[6],28.4 h
same,MBC,[7],4 µg/mL
same,"Papp A→B at 2 h, 10 µM",[8],0.039 ×10⁻⁶ cm/s
same,MBC,[9],4 µg/mL
same,MIC,[10],2 µg/mL
same,Activity,[11],Non-Toxic
same,MBC,[12],8 µg/mL
same,Time,[13],<=4 hr
same,half-life,[14],0.897 h
same,MIC,[15],4 µg/mL
same,Activity,[16],Active
same,MBC,[17],4 µg/mL
same,Activity,[18],5%
same,MIC,[19],2 µg/mL
same,microsomal CLint,[20],42.9 µL/min/mg
same,MBC,[21],4 µg/mL
same,half-life,[22],1.14 h
same,Activity,[23],Non-Toxic
same,k el,[24],1.25e-05 s⁻¹
same,Activity,[25],Active
same,MIC,[26],2 µg/mL
same,MBC,[27],4 µg/mL
same,Tmax,[28],9.33 h
same,Cmax,[29],16.3 ng/mL
same,AUC(0-t),[30],218 ng·h/mL
same,"Papp B→A at 2 h, 10 µM",[31],51.9 ×10⁻⁶ cm/s
